Results on 11 compounds are retold here after ChEMBL document CHEMBL2331225, “Structure-based design, synthesis and evaluation of novel anthra[1,2-d]imidazole-6,11-dione derivatives as telomerase inhibitors and potential for cancer polypharmacology” (Eur J Med Chem, 2013).

The source made the active and inactive calls. The calls are words filed in the database; no cut-off is given here. A value given as a limit tells only on which side of the number the result lay.

Data set [1] addresses T1, Telomerase reverse transcriptase (Homo sapiens, UniProt O14746). Kind of data set: Inhibition of TERT transcriptional activity in human H1299 cells assessed SEAP activity at 1 uM incubated for 24 hrs by SEAP assay. The data set is classed as cell-based. Set-up: scale not given: the % may be the effect or the level left. The essentials: (§1)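 H1299 stable clones carry the hTERT promoter (−3338 to +1 bp) upstream of SEAP, introduced by electroporation and selected with G418. About 2 × 10³ cells per well were grown 24 h at 37 °C, given fresh medium, then drug for 24 h. Collected media were heated at 65 °C for 10 min, mixed with equal SEAP buffer (2 M diethanolamine, 1 mM MgCl₂, 20 mM L-homoarginine) and p-nitrophenyl phosphate at 12 mM final.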

Data set [2] deals with T1, Telomerase reverse transcriptase. Put plainly: Inhibition of TERT transcriptional activity in human H1299 cells assessed SEAP activity at 10 uM incubated for 24 hrs by SEAP assay. It counts as cell-based. Set-up: scale not given: the % may be the effect or the level left. The method in brief:
as §1

For data set [3] the target is unchanged. Kind of data set: Inhibition of TERT activity in human H1299 cells homogenates incubated for 5 mins at 100 uM by TRAP assay. It counts as cell-free. The essentials: (§2)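 Telomerase-active extracts were prepared from H1299 cells, and lysate protein was measured against BSA standards. Compounds were tested in the TRAP assay, with RNase A-treated extracts as negative controls.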

A further data set has as its system IMR-90. Put plainly: Cytotoxicity against human IMR90 cells after 48 hrs by MTT assay. The data set is classed as cell-based. The conditions noted are these: IMR-90, 48 h. In general terms: Tetrazolium dyes change colour on reduction, which living cells bring about.
Data set [4] addresses T1, Telomerase reverse transcriptase. Put plainly: Inhibition of TERT transcriptional activity in human H1299 cells assessed SEAP activity at 100 uM incubated for 24 hrs by SEAP assay. It counts as cell-based. More on the design: scale not given: the % may be the effect or the level left. The essentials: as §1
Data set [5] can be described thus: Cytotoxicity against human H1299 cells expressing hTERT and SEAP after 48 hrs by MTT assay. The data set is classed as cell-based. To be noted: nci-h1299, 48 h. The essentials: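 H1299 stably carrying P_hTERT-SEAP, about 2 × 10³ cells per well, were grown 24 h at 37 °C, washed with PBS and given fresh medium. Compounds were added at varying amounts for 48 h, and growth was measured by MTT read at 550 nm. Values come from three experiments, with untreated cells set as 100%.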

A short description of data set [6]: Cytotoxicity against human H1299 cells assessed as cell viability at 100 uM after 48 hrs by MTT assay. The data set is classed as functional. The conditions noted are these: NCI-H1299, 48 h, read-out: Activity. The essentials:
(§3)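 H1299 cells at about 2 × 10³ per well were grown 24 h at 37 °C in 5% CO₂. Compounds were dissolved in DMSO just before use and diluted into complete medium. After 48 h exposure, MTT was added for 4 h at 37 °C, then lysis buffer (20% SDS, 50% DMF) for 16 h at 37 °C. Absorbance was read at 550 nm.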

The nature of data set [7]: Cytotoxicity against human H1299 cells assessed as cell viability at 10 uM after 48 hrs by MTT assay. To be noted: NCI-H1299, 48 h, read-out: Activity. The data set is classed as functional. The essentials: as §3
For data set [8], the system named is PC-3. Kind of data set: Growth inhibition of human PC3 cells after 48 hrs by SRB assay. The data set is classed as functional, cell-based. To be noted: PC-3, 48 h. The essentials: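 PC-3 cells were seeded in medium with 5% FBS; after 24 h a plate was fixed with 10% TCA as T₀. Vehicle (0.1% DMSO) or compound was given for 48 h, then cells were TCA-fixed, stained with 0.4% SRB in 1% acetic acid, solubilized in 10 mM Trizma base and read at 515 nm. IC₅₀ is the concentration halving the protein increase seen in controls.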

Data set [9] can be described thus: Cytotoxicity against human H1299 cells assessed as cell viability at 1 uM after 48 hrs by MTT assay. The data set is classed as functional. The conditions noted are these: NCI-H1299, 48 h, read-out: Activity. The essentials:
as §3

The test system of the next data set is MOLT-4. Put plainly: Cytotoxicity against human MOLT4 cells assessed as cell growth level at 10 uM. It counts as functional.
Another data set relates to A498. Kind of data set: Cytotoxicity against human A498 cells assessed as cell growth level at 10 uM. It counts as functional.
In data set [10] the target is T1, Telomerase reverse transcriptase. Kind of data set: Inhibition of TERT activity in human H1299 cells homogenates incubated for 5 mins by TRAP assay. It counts as cell-free. The essentials:
as §2

Data set [11] has as its target DNA polymerase I, thermostable (Thermus aquaticus) (UniProt P19821). Put plainly: Inhibition of Thermus aquaticus DNA polymerase compound after telomerase extension step and before PCR-amplification step during TRAP assay. The essentials: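 TRAP-m variant: compounds were added after the telomerase extension step and before PCR amplification, using H1299 telomerase extracts, with RNase A-treated extracts as negative control.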

Data set [12] can be described thus: Cytotoxicity against human NCI-ADR-RES cells assessed as cell growth level at 10 uM. The data set is classed as functional.
The subject of data set [13] is PC-3. Put plainly: Cytotoxicity against human PC3 cells assessed as cell growth level at 10 uM. It counts as functional.
The next data set concerns DU-145. Put plainly: Cytotoxicity against human DU145 cells assessed as cell growth level at 10 uM. The data set is classed as functional.
Another data set concerns COLO 205. Put plainly: Cytotoxicity against human COLO205 cells assessed as cell growth level at 10 uM. It counts as functional.
For a further data set, the system named is SNB-19. Put plainly: Cytotoxicity against human SNB19 cells assessed as cell growth level at 10 uM. It counts as functional.
Data set [14] can be described thus: Cytotoxicity against human EKVX cells assessed as cell growth level at 10 uM. It counts as functional.

T1 sequence (O14746 whole entry): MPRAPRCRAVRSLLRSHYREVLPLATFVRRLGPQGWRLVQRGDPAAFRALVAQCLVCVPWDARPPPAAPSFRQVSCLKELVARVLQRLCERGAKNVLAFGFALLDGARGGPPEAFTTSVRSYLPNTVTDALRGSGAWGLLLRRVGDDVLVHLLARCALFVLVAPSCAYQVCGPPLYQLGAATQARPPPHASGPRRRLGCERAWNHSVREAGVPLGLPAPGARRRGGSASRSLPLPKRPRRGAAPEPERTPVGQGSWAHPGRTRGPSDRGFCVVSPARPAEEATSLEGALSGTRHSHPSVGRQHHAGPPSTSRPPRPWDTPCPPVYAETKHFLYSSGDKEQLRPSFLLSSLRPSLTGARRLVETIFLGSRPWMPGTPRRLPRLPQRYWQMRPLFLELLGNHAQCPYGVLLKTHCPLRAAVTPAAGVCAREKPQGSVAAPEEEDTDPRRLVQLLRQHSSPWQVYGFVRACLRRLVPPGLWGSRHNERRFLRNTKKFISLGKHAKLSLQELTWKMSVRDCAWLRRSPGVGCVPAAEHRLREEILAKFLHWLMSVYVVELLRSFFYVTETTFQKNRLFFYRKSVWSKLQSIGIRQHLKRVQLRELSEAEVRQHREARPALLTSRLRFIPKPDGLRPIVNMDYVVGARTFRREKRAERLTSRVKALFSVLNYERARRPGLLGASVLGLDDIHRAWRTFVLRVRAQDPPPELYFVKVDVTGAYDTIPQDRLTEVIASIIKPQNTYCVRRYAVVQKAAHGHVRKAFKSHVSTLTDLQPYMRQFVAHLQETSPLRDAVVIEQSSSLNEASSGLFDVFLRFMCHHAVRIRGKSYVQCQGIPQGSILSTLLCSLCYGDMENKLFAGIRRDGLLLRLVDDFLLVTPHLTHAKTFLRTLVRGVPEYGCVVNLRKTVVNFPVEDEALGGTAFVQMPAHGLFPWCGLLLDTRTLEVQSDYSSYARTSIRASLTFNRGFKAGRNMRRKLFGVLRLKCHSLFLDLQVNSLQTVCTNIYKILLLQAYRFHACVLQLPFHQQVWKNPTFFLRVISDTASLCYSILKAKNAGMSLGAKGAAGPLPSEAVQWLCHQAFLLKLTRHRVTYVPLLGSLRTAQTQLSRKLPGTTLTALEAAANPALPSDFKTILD
Sequence of DNA polymerase I, thermostable (Thermus aquaticus) (P19821 whole entry): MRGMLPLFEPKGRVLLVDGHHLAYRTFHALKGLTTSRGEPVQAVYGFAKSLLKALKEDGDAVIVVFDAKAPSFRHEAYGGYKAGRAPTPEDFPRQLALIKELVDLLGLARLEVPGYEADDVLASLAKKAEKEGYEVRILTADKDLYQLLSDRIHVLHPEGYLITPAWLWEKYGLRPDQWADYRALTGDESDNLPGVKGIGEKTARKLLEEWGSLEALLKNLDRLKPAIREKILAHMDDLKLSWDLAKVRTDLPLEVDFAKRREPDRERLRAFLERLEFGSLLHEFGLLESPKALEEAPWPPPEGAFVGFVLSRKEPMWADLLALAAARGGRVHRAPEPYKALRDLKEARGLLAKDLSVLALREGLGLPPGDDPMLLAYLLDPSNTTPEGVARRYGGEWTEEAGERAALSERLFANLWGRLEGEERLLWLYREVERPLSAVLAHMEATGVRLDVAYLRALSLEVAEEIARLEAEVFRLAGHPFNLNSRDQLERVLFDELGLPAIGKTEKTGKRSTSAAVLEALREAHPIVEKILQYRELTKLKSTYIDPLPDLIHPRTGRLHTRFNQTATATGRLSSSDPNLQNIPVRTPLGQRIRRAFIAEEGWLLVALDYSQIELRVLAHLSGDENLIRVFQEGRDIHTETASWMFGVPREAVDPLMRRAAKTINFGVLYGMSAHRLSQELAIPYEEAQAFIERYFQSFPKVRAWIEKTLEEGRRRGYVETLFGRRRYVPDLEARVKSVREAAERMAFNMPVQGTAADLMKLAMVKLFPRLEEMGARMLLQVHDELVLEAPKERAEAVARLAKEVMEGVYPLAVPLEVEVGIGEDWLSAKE

The term IC50 denotes the point on the concentration scale where inhibition reaches its midpoint. Turning to `O=C1c2ccccc2C(=O)c2c1ccc1nc(CCN3CCN(c4ncccn4)CC3)[nH]c21`, the Activity in [1] is 83%; in [2], 35%; in [4], 0%; in data set [5] it was “Non-toxic”. The “TERT inhibition (active/not active)” value in [3] was “inactive”. In addition, the IC50 in the data set on IMR-90 is 100 µM; in the data set with PC-3 [8] it was above 30 µM. Further, the viability at 100 µM in [6] was 0%. In [7], the viability at 10 µM was 84%. Further, the viability at 1 µM in data set [9] was 91%.

For `CN1CCN(Cc2nc3ccc4c(c3[nH]2)C(=O)c2ccccc2C4=O)CC1`, the Activity is -13.44% in the data set on MOLT-4; 69.36% with A498; 106% in data set [1]; 23% in [2]; 6% in [4]; 62.93% in data set [12]. The Activity in the data set with PC-3 [13] is recorded as 60.08%. In data set [3], the “TERT inhibition (active/not active)” value was “Active”. Moreover, the IC50 was above 10 µM in data set [10] and 6.5 µM in the data set on PC-3 [8]. Further, the viability at 100 µM in [6] came to 0%. In data set [11], the inhibition result was “inactive”. Further, the viability at 10 µM in [7] was 35%. In addition, the viability at 1 µM in data set [9] is 87%.

For `O=C1c2ccccc2C(=O)c2c1ccc1nc(CN3CCN(c4ccccc4)CC3)[nH]c21`, the Activity in the data set on A498 worked out at 75.09%; in data set [1], 92%; in [2] it was 77%; in [4], 6%; in the data set with DU-145, 77.91%; with PC-3 [13] it was 90.69%. Besides, the “TERT inhibition (active/not active)” value in data set [3] was “inactive”. Further, in data set [6], the viability at 100 µM amounted to 18%. The viability at 10 µM in [7] came to 54%. In addition, the IC50 in the data set on PC-3 [8] is above 30 µM. Also, the viability at 1 µM in data set [9] was 90%.

Regarding `O=C1c2ccccc2C(=O)c2c1ccc1nc(CN3CCC(CCCC4CCNCC4)CC3)[nH]c21`, the values for the Activity in data set [1], in [2] and in data set [4] were 96%, 8% and 3%, respectively. Also, in data set [3], the “TERT inhibition (active/not active)” value was “Active”. Moreover, the values for the IC50 (in [10]; in the data set with PC-3 [8]) were 5 µM and 13.8 µM, respectively. Also, the viability at 100 µM in data set [6] came out at 0%. Besides, the inhibition result in data set [11] was “inactive”. For the same compound, the viability at 10 µM in [7] was found to be 0%. The viability at 1 µM in data set [9] is 97%.

As for `O=C1c2ccccc2C(=O)c2c1ccc1nc(CCN3CCN(Cc4ccccc4)CC3)[nH]c21`, the Activity was 73% in data set [1], 5% in data set [2], 0% in data set [4] and “Non-toxic” in data set [5]. In addition, the “TERT inhibition (active/not active)” value in [3] was “inactive”. The IC50 stood at 100 µM in the data set on IMR-90 and 16 µM in the data set with PC-3 [8]. Moreover, in [6], the viability at 100 µM was determined as 6%. In addition, in [7], the viability at 10 µM was found to be 54%. Besides, in [9], the viability at 1 µM stood at 96%.

For `CN(CCc1ccccn1)Cc1nc2ccc3c(c2[nH]1)C(=O)c1ccccc1C3=O`, the Activity in the data set with A498 was 69.6%; in data set [1] it was 96%; in data set [2], 51%; in data set [4], 0%; in the data set with DU-145, 99.83%; in the data set with PC-3 [13], 83.7%. For the same compound, the “TERT inhibition (active/not active)” value in data set [3] is “inactive”. The viability at 100 µM in data set [6] is 0%. The viability at 10 µM in data set [7] was 99%. In the data set with PC-3 [8], this compound showed an IC50 of 14.2 µM. Further, in data set [9], the viability at 1 µM worked out at 104%.

With `CCN1CCN(Cc2nc3ccc4c(c3[nH]2)C(=O)c2ccccc2C4=O)CC1`, the Activity in [1] amounted to 92%; in [2], 14%; in [4], 0%. In addition, the “TERT inhibition (active/not active)” value in [3] is “Active”. For the same compound, the values for the concentration for half-maximal inhibition (IC50) (in data set [10]; in the data set with PC-3 [8]) were above 10 µM and 6.5 µM, respectively. Besides, the viability at 100 µM in data set [6] stood at 0%. Further, the inhibition result in data set [11] is “inactive”. Also, the viability at 10 µM in data set [7] is 35%. In addition, the viability at 1 µM in data set [9] was determined as 86%.

As for `O=C1c2ccccc2C(=O)c2c1ccc1nc(CN3CCCCC3)[nH]c21`, the Activity in the data set with A498 was 61.84%; in data set [1], 76%; in [2] it was 44%; in [4], 7%; in [5] it was “Non-toxic”; in the data set with DU-145 it was 81.94%. For the same compound, in the data set on PC-3 [13], the Activity amounted to 74.9%. Also, in data set [3], the “TERT inhibition (active/not active)” value is “inactive”. In addition, the concentration for half-maximal inhibition (IC50) was determined as 100 µM in the data set on IMR-90 and 10.3 µM with PC-3 [8]. Besides, the viability at 100 µM in [6] came to 20%. The viability at 10 µM in data set [7] turned out to be 79%. Further, in data set [9], the viability at 1 µM is 111%.

In the case of `CCN(CC)Cc1nc2ccc3c(c2[nH]1)C(=O)c1ccccc1C3=O`, the Activity was -9.43% in the data set with MOLT-4; 49.5% in the data set with A498; 91% in data set [1]; 32% in data set [2]; 81% in the data set on COLO 205; 0% in data set [4]. Also, the Activity in the data set on PC-3 [13] was 73.54%. The “TERT inhibition (active/not active)” value in data set [3] is “inactive”. The viability at 100 µM in [6] was 0%. For the same compound, in data set [7], the viability at 10 µM amounted to 55%. In addition, the concentration for half-maximal inhibition (IC50) in the data set on PC-3 [8] was found to be 10.3 µM. Moreover, the viability at 1 µM in data set [9] was 101%.

Regarding `O=C1c2ccccc2C(=O)c2c1ccc1nc(CN3CCN(c4ccccn4)CC3)[nH]c21`, the Activity came out at 68.23% in the data set with A498; 91% in [1]; 57% in data set [2]; 1% in [4]; 89.1% in the data set on DU-145; 81% in the data set with SNB-19. The Activity in [14] is given as 63%; in the data set on PC-3 [13], 81.46%. The “TERT inhibition (active/not active)” value in data set [3] is “inactive”. The viability at 100 µM in data set [6] was 20%. For the same compound, in data set [7], the viability at 10 µM amounted to 69%. This compound also yielded an IC50 in the data set on PC-3 [8] above 30 µM. Further, in data set [9], the viability at 1 µM came out at 91%.

For the compound `CC(C)N(C)Cc1nc2ccc3c(c2[nH]1)C(=O)c1ccccc1C3=O`, the Activity in [1] stood at 77%; in data set [2] it was 1%; in [4] it was 0%. The “TERT inhibition (active/not active)” value in [3] is “inactive”. In addition, the viability at 100 µM in data set [6] came to 0%. The viability at 10 µM in data set [7] was 23%. The compound further came in with an IC50 with PC-3 [8] of 6.7 µM. Also, the viability at 1 µM in [9] was 96%.
